The text below walks through data of ChEMBL document CHEMBL4823247, “Natural Isoflavones and Semisynthetic Derivatives as Pancreatic Lipase Inhibitors” (J Nat Prod, 2021).

The species named for assay [1] is Sus scrofa. Description: Binding affinity to pig pancreatic lipase type 2 assessed as Stern-Volmer quenching constant at 27 degC measured after 1 min by Stern-Volmer plot analysis. The procedure, abridged: (§1)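 Intrinsic Trp fluorescence titration of PL, 1.1 μM in 0.1 M phosphate buffer with 0.1 M NaCl, pH 7.4, by successive 1 or 2 μL additions of compound. Run at 27, 32 and 37 °C, each in triplicate. Excitation 285 nm, slits 10 nm. Spectrum recorded 1 min after each addition. Intensity at the emission maximum was used for Stern–Volmer plots.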

The species entered for assay [2] is Sus scrofa. Description: Binding affinity to pig pancreatic lipase type 2 assessed as bathochromic shift of maximum fluorescence intensity at 37 degC measured after 1 min by fluorescence spectral analysis. The procedure, abridged:
as §1

The species entered for assay [3] is Sus scrofa. Description: Binding affinity to pig pancreatic lipase type 2 assessed as decrease in fluorescence intensity at 27 degC measured after 1 min by fluorescence spectral analysis. The procedure, abridged: as §1
The species entered for assay [4] is Sus scrofa. Put plainly: Binding affinity to pig pancreatic lipase type 2 assessed as quenching rate constant at 27 degC measured after 1 min by Stern-Volmer plot analysis. The procedure, abridged: as §1
Assay [5] in a line: Non-competitive inhibition of pig pancreatic lipase type 2 using varying concentrations of p-nitrophenyl butyrate as substrate measured every 1 min for 30 mins by Lineweaver-Burk plot analysis. The arrangement: species or system Sus scrofa. In short, it runs like this: (§2)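 A405 was read every 1 min for 30 min. Mode of inhibition was from Lineweaver–Burk plots of 1/v0 vs 1/[S]. Ki and K'i were obtained from replots of slope and y-intercept versus inhibitor concentration.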

Assay [6] is filed under the species Sus scrofa. Put plainly: Binding affinity to pig pancreatic lipase type 2 assessed as binding constant at 32 degC measured after 1 min by Stern-Volmer plot analysis. In short, it runs like this:
as §1

A short description of assay [7]: Inhibition of pig pancreatic lipase type 2 using p-nitrophenyl butyrate as substrate preincubated with enzyme for 10 mins followed by susbtrate addition and measured after 30 mins by spectrophotometric analysis. The arrangement: species or system Sus scrofa. The procedure, abridged:
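PL (300 U/mL stock, in 50 mM phosphate buffer pH 7.2) was preincubated with compound aliquots (MeOH or MeOH:DMSO 95:5 stocks) for 10 min at 37 °C. p-Nitrophenyl butyrate (3.2 mM stock) was then added and incubated 30 min at 37 °C with shaking, read at 405 nm. Five concentrations per compound, in triplicate. % inhibition was taken from absorbance vs no-compound control, and IC50 by regression.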

Assay [8] is filed under the species Sus scrofa. Description: Binding affinity to pig pancreatic lipase type 2 assessed as quenching rate constant at 32 degC measured after 1 min by Stern-Volmer plot analysis. The procedure, abridged: as §1
Assay [9] is filed under the species Sus scrofa. Description: Binding affinity to pig pancreatic lipase type 2 assessed as bathochromic shift of maximum fluorescence intensity at 27 degC measured after 1 min by fluorescence spectral analysis. The procedure, abridged:
as §1

For assay [10], the species on record is Sus scrofa. Put plainly: Binding affinity to pig pancreatic lipase type 2 assessed as quenching rate constant at 37 degC measured after 1 min by Stern-Volmer plot analysis. In short, it runs like this:
as §1

Assay [11] is described as follows: Competitive inhibition of pig pancreatic lipase type 2 using varying concentrations of p-nitrophenyl butyrate as substrate measured every 1 min for 30 mins by Lineweaver-Burk plot analysis. The arrangement: species or system Sus scrofa. The procedure, abridged: as §2
The species entered for assay [12] is Sus scrofa. Put plainly: Binding affinity to pig pancreatic lipase type 2 assessed as binding constant at 27 degC measured after 1 min by Stern-Volmer plot analysis. The procedure, abridged:
as §1

For assay [13], the species on record is Sus scrofa. Put plainly: Binding affinity to pig pancreatic lipase type 2 assessed as binding constant at 37 degC measured after 1 min by Stern-Volmer plot analysis. The procedure, abridged: as §1
The species entered for assay [14] is Sus scrofa. Put plainly: Binding affinity to pig pancreatic lipase type 2 assessed as decrease in fluorescence intensity at 32 degC measured after 1 min by fluorescence spectral analysis. The procedure, abridged:
as §1

The species entered for assay [15] is Sus scrofa. Description: Binding affinity to pig pancreatic lipase type 2 assessed as decrease in fluorescence intensity at 37 degC measured after 1 min by fluorescence spectral analysis. The procedure, abridged:
as §1

The species entered for assay [16] is Sus scrofa. Put plainly: Binding affinity to pig pancreatic lipase type 2 assessed as Stern-Volmer quenching constant at 32 degC measured after 1 min by Stern-Volmer plot analysis. In short, it runs like this:
as §1

Assay [17] is filed under the species Sus scrofa. Put plainly: Binding affinity to pig pancreatic lipase type 2 assessed as bathochromic shift of maximum fluorescence intensity at 32 degC measured after 1 min by fluorescence spectral analysis. In short, it runs like this:
as §1

Assay [18] is filed under the species Sus scrofa. Description: Binding affinity to pig pancreatic lipase type 2 assessed as Stern-Volmer quenching constant at 37 degC measured after 1 min by Stern-Volmer plot analysis. The procedure, abridged:
as §1

Calls of active or inactive are those of the source. The rule behind the calls is not given here.

Turning to `COc1ccc(-c2coc3c(Br)c(O)ccc3c2=O)cc1`, the values for the KSV in [1], in assay [16] and in assay [18] were 4.69 10^4L/mol, 3.34 10^4L/mol and 2.29 10^4L/mol, respectively. Further, the outcome in [2], in assay [3], in assay [9], in [14], in assay [15] and in assay [17] was Active. The Kq in [4] was 2.95 10^13L/mol.s; in [8] it was 2.1 10^13L/mol.s; in assay [10] it was 1.43 10^13L/mol.s. For the same molecule, the Ki (usually the equilibrium dissociation constant of an inhibitor or competing ligand from its target) was 1900 µM in assay [5] and 320 µM in [11]. Further, the Ka was 8.47 10^4L/mol in assay [6], 12.4 10^4L/mol in assay [12] and 1.47 10^4L/mol in assay [13]. Besides, in assay [7], the IC50 (as a rule, the point on the concentration scale where inhibition reaches its midpoint) was 87 µM.

In assay [7], `COc1ccc2c(=O)c(-c3ccc(OC)c(OC)c3)coc2c1` registered an IC50 of 360 µM.

On to `COc1ccc(-c2coc3cc(O)ccc3c2=O)cc1` [FORMONONETIN], for which the KSV is 0.72 10^4L/mol in assay [1], 1.02 10^4L/mol in assay [16] and 1.06 10^4L/mol in assay [18]. Further, the outcome in [2], in [3], in [9], in [14], in assay [15] and in [17] was Active. The Kq in assay [4] is 0.45 10^13L/mol.s; in assay [8], 0.64 10^13L/mol.s; in [10], 0.66 10^13L/mol.s. Also, the Ki worked out at 2900 µM in assay [5] and 640 µM in assay [11]. Also, the Ka in assay [6] is 0.22 10^4L/mol; in assay [12], 0.16 10^4L/mol; in [13] it was 0.27 10^4L/mol. For the same molecule, in [7], half-maximal inhibition (IC50) was put at 120 µM.

In [7], `CC(=O)Oc1ccc2c(=O)c(-c3ccc(OC(C)=O)c(OC(C)=O)c3)coc2c1` showed an IC50 of 122 µM.

In turn, `COc1ccc(-c2coc3c(Br)c(O)ccc3c2=O)cc1Br` displayed a 50% inhibitory concentration (IC50) in assay [7] of 100 µM.

`Cc1cc(O)cc2occ(-c3ccc(O)c(O)c3)c(=O)c12` displayed an IC50 in [7] of 92 µM.

As for `COc1ccc(-c2coc3c(O)c(O)ccc3c2=O)cc1`, inhibition in [7] was half-maximal at 93 µM (IC50).

As for `O=c1c(-c2ccc(O)cc2)coc2cc(O)cc(O)c12` [GENISTEIN], the values for the KSV in [1], in assay [16] and in [18] were 1.88 10^4L/mol, 1.5 10^4L/mol and 1.07 10^4L/mol, respectively. The result in assay [2], in assay [3], in [9], in assay [14], in assay [15] and in assay [17] was Active. For the same molecule, the values for the Kq in [4], in assay [8] and in [10] were 1.18 10^13L/mol.s, 0.94 10^13L/mol.s and 0.67 10^13L/mol.s, respectively. Moreover, the Ka in [6] was 0.87 10^4L/mol; in assay [12], 1.24 10^4L/mol; in assay [13], 0.44 10^4L/mol. The same molecule came in with an IC50 in assay [7] of 60 µM. The molecule further showed a Ki in assay [11] of 80 µM.

`O=c1c(-c2cc(Br)c(O)c(Br)c2)coc2c(Br)c(O)ccc12`: the results for the KSV in assay [1], in [16] and in assay [18] were 0.58 10^4L/mol, 0.96 10^4L/mol and 1.11 10^4L/mol, respectively. Moreover, the outcome in [2], in [3], in assay [9], in [14], in assay [15] and in assay [17] was Active. For the same molecule, the Kq in assay [4] is 0.36 10^13L/mol.s; in assay [8], 0.6 10^13L/mol.s; in [10], 0.7 10^13L/mol.s. Also, the figures for the Ki in assay [5] and in assay [11] were 1200 µM and 90 µM, respectively. Besides, the Ka was 1.99 10^4L/mol in assay [6], 0.32 10^4L/mol in assay [12] and 3.21 10^4L/mol in [13]. This molecule also had an IC50 in assay [7] of 63 µM.

As to `O=c1c(-c2ccc(O)cc2)coc2cc(O)ccc12` [DAIDZEIN], the KSV is 8.95 10^4L/mol in assay [1], 4.94 10^4L/mol in assay [16] and 4.08 10^4L/mol in assay [18]. Besides, the result in assay [2], in assay [3], in [9], in [14], in [15] and in assay [17] was Active. The Kq in assay [4] is 5.62 10^13L/mol.s; in assay [8] it was 3.11 10^13L/mol.s; in assay [10] it was 2.57 10^13L/mol.s. Further, the results for the Ki in assay [5] and in assay [11] were 630 µM and 300 µM, respectively. In addition, the Ka is 1.2 10^4L/mol in assay [6], 5.3 10^4L/mol in assay [12] and 1.02 10^4L/mol in assay [13]. Besides, half-maximal inhibition in assay [7] (IC50) required 83 µM.

Molecule `O=c1c(-c2ccc(O)c(O)c2)coc2cc(O)ccc12` showed an IC50 in assay [7] of 70 µM. That is a double-digit micromolar value.

For the molecule `CCCCCCCCCCC[C@@H](C[C@@H]1OC(=O)[C@H]1CCCCCC)OC(=O)[C@H](CC(C)C)NC=O` [ORLISTAT], the IC50 in assay [7] was 0.6 µM.
